From ChEMBL document CHEMBL3779802, “Synthesis of hybrid 4-deoxypodophyllotoxin-5-fluorouracil compounds that inhibit cellular migration and induce cell cycle arrest” (Bioorg Med Chem Lett, 2016)
Calls of active or inactive are those of the source. The rule behind the calls is not given here.

Legend:
[1] = tested on: A549; assay: Upregulation of TIMP-1 expression in human A549 cells at 0.1 to 5 uM after 24 hrs by ELISA; format: functional, cell-based
[2] = tested on: A549; assay: Downregulation of MMP-9 expression in human A549 cells at 0.5 to 2 uM after 24 hrs by Western blot analysis; format: functional, cell-based
[3] = tested on: A549; assay: Downregulation of p-cdc2 expression in human A549 cells at 0.5 to 2 uM after 24 hrs by Western blot analysis; format: functional, cell-based
Procedure, shortened: (§1)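 Western blot for cdc2, p-cdc2 and cyclin B1 in A549 cells treated with vehicle, 0.5 or 2 μM for 24 h.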

[4] = tested on: A549; assay: Antimigratory activity in human A549 cells at 1 uM after 12 hrs by crystal violet staining based transwell migration assay; format: functional; settings: A549, 12 h
Procedure, shortened: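 Transwell migration of A549 cells exposed to vehicle, 0.3 or 1 μM for 12 h. Stained migrated cells imaged at 200× and counted. Inhibition expressed relative to untreated control; mean ± SD of three independent experiments.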

[5] = tested on: A549; assay: Downregulation of MMP-9 expression in human A549 cells at 0.1 to 5 uM after 24 hrs by ELISA; format: functional, cell-based
Procedure, shortened: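 MMP-9 in A549 cells measured by ELISA after 24 h exposure to 0, 0.1, 0.5, 1.5 or 5.0 μM. Mean ± SD, n = 3.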

[6] = Cytotoxicity against human WI38 cells assessed as growth inhibition after 48 hrs by MTT assay; format: cell-based; settings: WI-38, 48 h
Procedure, shortened: (§2)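 MTT assay with 48 h drug exposure on HeLa, A549, HCT-8 and HepG2 tumour cells and normal lung fibroblast WI-38. IC50 reported as the mean of three independent experiments.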

[7] = tested on: A549; assay: Upregulation of TIMP-1 expression in human A549 cells at 0.5 to 2 uM after 24 hrs by Western blot analysis; format: functional, cell-based
[8] = Cytotoxicity against human HCT8 cells assessed as growth inhibition after 48 hrs by MTT assay; format: functional, cell-based; settings: HCT-8, 48 h; procedure, shortened: as §2
[9] = tested on: HeLa; assay: Cytotoxicity against human HeLa cells assessed as growth inhibition after 48 hrs by MTT assay; format: functional, cell-based; procedure, shortened: as §2
[10] = tested on: A549; assay: Cell cycle arrest in human A549 cells assessed as accumulation at G2/M phase at 0.1 uM after 24 hrs by propidium iodide staining based flow cytometry (reference value: 22.4%); format: functional
[11] = tested on: A549; assay: Induction of apoptosis in human A549 cells assessed as nuclear fragmentation at 0.3 to 1 uM after 24 hrs by DAPI staining based fluorescence microscopy; format: functional, cell-based
Procedure, shortened: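 A549 cells treated with 0, 0.3 or 1 μM for 24 h, stained with DAPI and viewed by fluorescence microscopy at 200×. Nuclei scored for fragmentation and loss of normal morphology.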

[12] = tested on: HepG2; assay: Cytotoxicity against human HepG2 cells assessed as growth inhibition after 48 hrs by MTT assay; format: functional, cell-based; settings: HepG2, 48 h; procedure, shortened: as §2
[13] = tested on: A549; assay: Upregulation of cdc2 expression in human A549 cells at 0.5 to 2 uM after 24 hrs by Western blot analysis; format: functional, cell-based; procedure, shortened: as §1
[14] = tested on: A549; assay: Cell cycle arrest in human A549 cells assessed as accumulation at G1 phase at 0.1 uM after 24 hrs by propidium iodide staining based flow cytometry (reference value: 58.3%); format: functional
[15] = tested on: A549; assay: Cell cycle arrest in human A549 cells assessed as accumulation at G2/M phase after 24 hrs by propidium iodide staining based flow cytometry; format: functional
[16] = tested on: A549; assay: Upregulation of cyclinB1 expression in human A549 cells at 0.5 to 2 uM after 24 hrs by Western blot analysis; format: functional, cell-based; procedure, shortened: as §1
[17] = tested on: A549; assay: Cell cycle arrest in human A549 cells assessed as accumulation at G1 phase at 0.5 uM after 24 hrs by propidium iodide staining based flow cytometry (reference value: 58.3%); format: functional
[18] = tested on: A549; assay: Cell cycle arrest in human A549 cells assessed as accumulation at G2/M phase at 0.5 uM after 24 hrs by propidium iodide staining based flow cytometry (reference value: 22.4%); format: functional
[19] = tested on: A549; assay: Cell cycle arrest in human A549 cells assessed as accumulation at S phase at 0.1 uM after 24 hrs by propidium iodide staining based flow cytometry (reference value: 19.3%); format: functional
[20] = tested on: A549; assay: Cell cycle arrest in human A549 cells assessed as accumulation at S phase at 0.5 uM after 24 hrs by propidium iodide staining based flow cytometry (reference value: 19.3%); format: functional
[21] = tested on: A549; assay: Cytotoxicity against human A549 cells assessed as growth inhibition after 48 hrs by MTT assay; format: functional, cell-based; settings: A549, 48 h; procedure, shortened: as §2
[22] = tested on: A549; assay: Cell cycle arrest in human A549 cells assessed as decrease in cell level at G1 phase after 24 hrs by propidium iodide staining based flow cytometry; format: functional

Which results are given for `COc1cc([C@@H]2c3cc4c(cc3C[C@H]3COC(=O)[C@@H]32)OCO4)cc(OC)c1OC(=O)CCC(=O)NCCCCCCNC(=O)Cn1cc(F)c(=O)[nH]c1=O`?
Activity [1]: Active; Activity [2]: Active; Activity [3]: Active; inhibition at 1 µM [4]: 47%; Activity [5]: Active; IC50 [6]: 114 µM; Activity [7]: Active; IC50 [8]: 1.01 µM; IC50 [9]: 4.03 µM; Activity [10]: 47.2%; Activity [11]: Active; IC50 [12]: 0.45 µM; Activity [13]: Active; Activity [14]: 7.7%; Activity [15]: Dose-dependent effect; Activity [16]: Active; Activity [17]: 0.1%; Activity [18]: 64.5%; Activity [19]: 45.1%; Activity [20]: 35.4%; IC50 [21]: 0.27 µM; Activity [22]: Dose-dependent effect

What does the source list for `COc1cc([C@@H]2c3cc4c(cc3[C@@H](O[C@@H]3O[C@@H]5CO[C@@H](C)O[C@H]5[C@H](O)[C@H]3O)[C@H]3COC(=O)[C@H]23)OCO4)cc(OC)c1O` [ETOPOSIDE]?
IC50 [6]: 35.8 µM; IC50 [8]: 10.9 µM; IC50 [9]: 12.1 µM; IC50 [12]: 27.1 µM; IC50 [21]: 23.9 µM

Which results are given for `O=c1[nH]cc(F)c(=O)[nH]1` [FLUOROURACIL]?
IC50 [6]: 38.9 µM; IC50 [8]: 32.3 µM; IC50 [12]: 41.6 µM

For `COc1cc([C@@H]2c3cc4c(cc3C[C@H]3COC(=O)[C@@H]32)OCO4)cc(OC)c1OC(=O)NCCCCNC(=O)Cn1cc(F)c(=O)[nH]c1=O`, which IC50 [6] is on record?
Its IC50 is 85.5 µM.

And the IC50 [8]?
Its IC50 is 8.53 µM.

What about the IC50 [9] of the same compound?
Its IC50 is 9.58 µM.

And the IC50 [12]?
Its IC50 is 22.3 µM.

And the IC50 [21]?
Its IC50 is 23.9 µM.

For `COc1cc([C@@H]2c3cc4c(cc3C[C@H]3COC(=O)[C@@H]32)OCO4)cc(OC)c1OC(=O)N1CCN(CCCCn2cc(F)c(=O)[nH]c2=O)CC1`, which IC50 [6] is on record?
The IC50 was 104 µM.

What about the IC50 [8] of the same compound?
The IC50 was 9.18 µM.

What about the IC50 [9] of the same compound?
The IC50 was 13.2 µM.

And the IC50 [12]?
Its IC50 is 20.2 µM.

What about the IC50 [21] of the same compound?
Its IC50 is 2.14 µM.

Which IC50 [6] does the source give for `COc1cc([C@@H]2c3cc4c(cc3C[C@H]3COC(=O)[C@@H]32)OCO4)cc(OC)c1OC(=O)CCC(=O)N1CCN(C(=O)Cn2cc(F)c(=O)[nH]c2=O)CC1` here?
The IC50 was 112 µM.

And the IC50 [8]?
The IC50 was 9.01 µM.

What about the IC50 [9] of the same compound?
The IC50 was 15 µM.

What about the IC50 [12] of the same compound?
The IC50 was 11.5 µM.

And the IC50 [21]?
Its IC50 is 1.35 µM.

With `COc1cc([C@@H]2c3cc4c(cc3C[C@H]3COC(=O)[C@@H]32)OCO4)cc(OC)c1O` [4'-DEMETHYLDEOXYPODOPHYLLOTOXIN] as the compound, how does the IC50 [6] read?
Its IC50 is 78.5 µM.

And the IC50 [8]?
Its IC50 is 9.81 µM.

What about the IC50 [12] of the same compound?
The IC50 was 16.5 µM.

And the IC50 [21]?
Its IC50 is 3.9 µM.

For `COc1cc([C@@H]2c3cc4c(cc3C[C@H]3COC(=O)[C@@H]32)OCO4)cc(OC)c1OC(=O)NCCCCCCNC(=O)Cn1cc(F)c(=O)[nH]c1=O`, which IC50 [6] is on record?
The IC50 was 87 µM.

What about the IC50 [8] of the same compound?
The IC50 was 2.04 µM.

And the IC50 [9]?
The IC50 was 13.2 µM.

What about the IC50 [12] of the same compound?
The IC50 was 11.7 µM.

And the IC50 [21]?
Its IC50 is 0.14 µM.

For `COc1cc([C@@H]2c3cc4c(cc3C[C@H]3COC(=O)[C@@H]32)OCO4)cc(OC)c1OC(=O)NCCCNC(=O)Cn1cc(F)c(=O)[nH]c1=O`, which IC50 [6] is on record?
Its IC50 is 109 µM.

And the IC50 [8]?
Its IC50 is 5.26 µM.

And the IC50 [9]?
The IC50 was 15.8 µM.

And the IC50 [12]?
Its IC50 is > 100 µM.

And the IC50 [21]?
Its IC50 is 11.7 µM.

For `COc1cc([C@@H]2c3cc4c(cc3C[C@H]3COC(=O)[C@@H]32)OCO4)cc(OC)c1OC(=O)N1CCN(C(=O)Cn2cc(F)c(=O)[nH]c2=O)CC1`, which IC50 [6] is on record?
Its IC50 is 121 µM.

What about the IC50 [8] of the same compound?
The IC50 was 17.6 µM.

And the IC50 [9]?
The IC50 was 11.2 µM.

What about the IC50 [12] of the same compound?
The IC50 was 14.3 µM.

And the IC50 [21]?
Its IC50 is 2.41 µM.
